# Screens: PubChem BioAssay, The Scripps Research Institute Molecular Screening Center
# OX1R antag-1 – antagonists of human orexin 1 receptor | O43613 | CHO/OX1R cells, Fluo-8 calcium fluorescence, orexin A | inhibition, % at 5 µM | 0.43% of 330,000 active | AID 434989;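 active = inhibition above its plate's threshold, mean inhibition of all tested compounds on the plate plus 3 SD, cut at about 37% in these data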;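 note: 0% = orexin A challenge wells and 100% = SB-334867-A antagonist wells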
# GPR7 antag – blocks human GPR7 receptor signaling; P48145; GPR7-expressing cells, fluorescence antagonist assay; inhibition, % at 4.4 µM; 1.1% of 290,000 active; AID 1861; in the data active = inhibition above about 16%, passing the limit was not always enough;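 note: cells stimulated with the agonist NPW; 0% = agonist with vehicle and 100% = vehicle without agonist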
# Target sequence (P48145 whole entry, looked up): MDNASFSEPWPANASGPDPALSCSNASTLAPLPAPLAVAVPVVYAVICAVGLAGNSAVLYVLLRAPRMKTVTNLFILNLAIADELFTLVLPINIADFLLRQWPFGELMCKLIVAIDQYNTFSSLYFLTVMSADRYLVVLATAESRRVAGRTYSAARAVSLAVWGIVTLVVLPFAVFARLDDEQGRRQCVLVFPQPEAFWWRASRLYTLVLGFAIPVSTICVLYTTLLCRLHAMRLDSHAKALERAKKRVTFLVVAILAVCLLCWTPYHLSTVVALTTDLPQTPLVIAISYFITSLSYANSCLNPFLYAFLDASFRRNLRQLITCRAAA
# OX1R antag-2 – blocks the human orexin 1 receptor. O43613. OX1R-expressing cells, FRET antagonist read-out. inhibition, % at 6.6 µM. 1.8% of 330,000 active; in the data active = inhibition mostly above about 38%, no sharp cut-off; inactive = mostly below about 40%;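 note: 0% = agonist challenge alone and 100% = reference antagonist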
# TAAR1 antagonist – antagonists of human TAAR1; inhibition, % at 3 µM; CHO RD-HGA16 TAAR1, Fluo-8 calcium fluorescence, antagonist; Q96RJ0; 1.5% of 360,000 active;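 active = inhibition above a per-plate cutoff, the mean inhibition of test compounds on that plate plus 3 SD, cut at about 49% in these data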;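 note: 0% = DMSO plus EC80 beta-PEA response and 100% = DMSO alone without agonist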
# Target sequence (Q96RJ0 whole entry, looked up): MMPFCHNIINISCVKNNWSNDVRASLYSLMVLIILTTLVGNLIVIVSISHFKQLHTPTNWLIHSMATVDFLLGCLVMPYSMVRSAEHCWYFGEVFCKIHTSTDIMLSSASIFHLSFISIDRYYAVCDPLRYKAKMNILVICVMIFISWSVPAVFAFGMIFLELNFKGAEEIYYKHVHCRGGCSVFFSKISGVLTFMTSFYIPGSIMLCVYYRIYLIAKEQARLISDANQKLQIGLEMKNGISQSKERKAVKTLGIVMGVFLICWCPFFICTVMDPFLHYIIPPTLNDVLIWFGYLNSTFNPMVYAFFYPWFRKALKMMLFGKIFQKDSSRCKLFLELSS
#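 System: RD-HGA16 CHO cells with stable hTAAR1 and Gα16 | Probe or stimulus: EC80 β-phenethylamine stimulus | Dosing: 3 µM, single point | Times: Dye loading 75 min at 37 °C, then 30 min room temperature | Measured by: Fluo-8 calcium-sensitive fluorescence | Read-out basis: % inhibition of agonist calcium response | Replicates: n of 1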
# CHO parental Ca – counter-screen: ATP calcium response change in parental CHO cells; AID 463079; 0.63% of 330,000 active; parental CHO-K1, ATP-induced calcium, Fluo-8 fluorescence; inhibition, % at 5.6 µM;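 active = inhibition above that plate's mean sample inhibition plus 3 SD, cut at about 26% in these data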;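 note: 0% = ATP-challenged DMSO wells and 100% = DMSO wells without ATP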
#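 Measured by: calcium-sensitive Fluo-8 fluorescence / Test system: CHO parental line / Controls: ATP-challenged DMSO wells low, unchallenged DMSO wells high / Measure: % inhibition / Compound: single nominal dose of 5.6 µM per compound / Replicates: single well per compound, no replicates / Reagent: ATP as calcium-mobilizing challenge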
# TAAR1 ag – human TAAR1 agonism | Q96RJ0 | CHO RD-HGA16 TAAR1, Fluo-8 calcium fluorescence; vehicle wells 0%, saturating PEA agonist 100% | activation, % at 3 µM | 0.99% of 360,000 active | AID 624467;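 active = activation above the mean activation of all test compounds in the run plus 3 SD, cut at about 38% in these data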
#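 Repeats: no replicates (n 1) | Material: CHO-derived RD-HGA16 cells with stable Gα16 and human TAAR1 | Technique: Kinetic Fluo-8 calcium fluorescence | Schedule: 17-24 h seeding, 75 min 37 °C dye, 30 min RT | Evaluation: % activation from peak over basal fluorescence ratio, DMSO-to-PEA scaled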
# An asterisk follows results filed as active; . = no result shown. The list is not random: actives were taken first. Their share in the collection is about 4.6%.
SMILES,OX1R antag-1,GPR7 antag,OX1R antag-2,TAAR1 antagonist,CHO parental Ca,TAAR1 ag
OC(c1ccc(F)cc1)c1nc(-c2ccc(Cl)cc2)cs1 (stereo not given),.,.,.,27.4,.,10.5
Cc1onc(C(=O)Nc2cccc(C(F)(F)F)c2)c1[N+](=O)[O-],-0.9,-7.6,15.9,3.2,2.2,-0.9
O=C(Nc1cccnc1)c1cccc(S(=O)(=O)Nc2ccccc2F)c1,.,.,.,-23.2,.,3.9
COC(=O)C1=C(C)N(Cc2ccccc2C(F)(F)F)C(=NCc2ccccc2)NC1CCc1ccccc1 (stereo not given),.,.,.,4.3,.,11.8
CCc1nc(SCC(=O)N2CCCc3ccccc32)c2oc3ccccc3c2n1,-6.4,-1.6,48.4*,23.3,-11.1,6.8
C=C1CC(Cn2cc(Br)c(=O)[nH]c2=O)(c2ccc(-c3ccccc3)cc2)OC1=O (stereo not given),.,.,.,67.8*,.,4.6
COC(=O)C1=C(C)N(Cc2ccccc2C(F)(F)F)C(=NCc2cccc(C(F)(F)F)c2)NC1CCc1ccccc1 (stereo not given),.,.,.,-19.3,.,1.9
Cc1c(NS(=O)(=O)c2cccc3nsnc23)c(=O)n(-c2ccccc2)n1C,-12.1,-10.3,76.7*,10.9,-11.5,0.0
Cc1cccc(NS(=O)(=O)c2ccc(NC(=O)CN(c3cc([N+](=O)[O-])ccc3C)S(C)(=O)=O)cc2)c1,14.6,65.8*,14.5,6.1,20.2,2.4
COc1ccc(CCN(C)C(=O)c2cc(S(=O)(=O)NCc3ccccc3)ccc2C)cc1OC,-29.8,.,31.4,-25.3,-24.4,4.0
CCOc1ccccc1N1CCN(c2nc(N)c(C#N)c(CC#N)c2C#N)CC1,5.3,-12.7,12.4,50.0*,6.6,19.1
CCC(OC(=O)c1nsc(Cl)c1Cl)C(=O)NC(C)(C)C (stereo not given),-21.8,-8.2,11.1,1.9,3.3,10.5
CCOC(=O)c1ccc(NC(=O)N2CCc3ccccc32)cc1,-21.8,-5.7,18.6,9.3,-17.1,5.7
O=C1c2ccccc2C(=O)N1Cc1cc(-c2ccc(Cl)cc2)no1,-10.4,-6.5,4.7,49.3*,-5.9,9.1
CC(C)(C)c1ccc(C(=O)Nc2cccnc2)cc1,5.3,-8.1,9.3,-8.8,9.8,1.1
CCCC(=O)Nc1ccc(-c2csc(N/N=C\c3ccncc3)n2)cc1,-14.8,5.1,2.6,60.4*,-13.0,14.8
Cc1ccc(S(=O)(=O)Nc2cccc3cccnc23)cc1,27.0,8.8,19.2,26.7,41.7*,4.7
O=C1CCCCC(=O)[C@H](OC(=O)c2ccccc2)C[C@H](c2ccccc2)O1,.,.,.,-11.9,.,-0.6
CCOC(=O)c1snc2c(=O)[nH]cnc12,-1.2,-7.8,41.7*,-5.4,4.0,18.5
Cc1cccc(OCCCN2C(=O)C(=O)c3cc(C)ccc32)c1,-0.6,13.6,9.5,-24.5,-7.8,-3.6
CN(C(=O)COC(=O)c1cccc(S(=O)(=O)N2CCCCCC2)c1)c1ccccc1,.,.,.,-14.7,.,6.1
COC(=O)c1cccc2nc3c(C(C)O)cccc3nc12 (stereo not given),-19.1,.,50.2*,-19.2,-7.9,1.3
Cc1ccccc1NS(=O)(=O)c1ccc(C(=O)N2CCCC2)cc1,-15.3,.,18.2,-1.5,-11.6,3.4
CC(C)Cn1c(SCC(N)=O)nnc1-c1cccc(S(=O)(=O)N2CCOCC2)c1,-7.2,.,0.5,-3.5,-0.7,2.9
CCCCCCCCN1C(=O)[C@@H](CC(=O)N2CCCC2)C[C@@]2(C(=O)OC)C1=C[C@H](C1CCCC1)O[C@@H]2C,.,.,.,-36.2,.,-2.0
SMILES,OX1R antag-1,GPR7 antag,OX1R antag-2,TAAR1 antagonist,CHO parental Ca,TAAR1 ag
O=C(NN1C(=O)/C(=C\c2ccc(O)c([N+](=O)[O-])c2)SC1=S)c1ccccc1Cl,-18.5,-4.4,63.9*,-30.0,-7.0,1.4
O=C(NCCc1ccccc1)c1ccccc1NC(=O)C1CCCO1 (stereo not given),-4.7,19.7*,2.3,5.8,-1.1,1.6
NCc1ccc(OCCCN2CCC(C(O)(C3=CCCC3)c3ccccc3)CC2)cc1 (stereo not given),.,.,.,-1.7,.,7.0
CSC[C@H]1CN(Cc2ccccc2)C(=O)[C@@H]1CC(=O)Nc1ccc(Br)cc1,.,.,.,-9.8,.,0.3
COc1cccc(-c2ncc3ccccc3c2COC(=O)N2CCOCC2)c1,-9.0,.,11.8,55.6*,-18.7,22.9
Cc1cc(Nc2ccccc2)nc(N2CCOCC2)n1,-2.7,21.7,1.8,-16.9,-7.9,40.8*
COc1ccc(C(OCC(O)CN(C)C2CCCCC2)c2ccc(OC)cc2)cc1 (stereo not given),-13.4,20.3*,8.1,-7.1,-18.6,8.1
Cc1ccc2nc(/C(C#N)=C\c3cc(C)n(-c4cccc([N+](=O)[O-])c4)c3C)[nH]c2c1,-1.8,-12.5,58.7*,27.6,1.7,8.7
Nc1scc2c(C(=O)N/N=C/c3ccc(Cl)cc3)nn(-c3ccccc3)c(=O)c12,-1.4,-5.3,46.7*,24.4,-1.9,3.2
Cc1cc(C)c2c(N)c(C(=O)Nc3ncc(C)s3)sc2n1,-13.7,-9.3,50.6*,-10.0,-18.3,12.1
O=C1Nc2ccc(S(=O)(=O)N3CCCC3C(=O)O)c3cccc1c23 (stereo not given),-9.8,-4.3,37.9*,-18.1,-9.4,1.1
COc1ccc(CCC(=O)Nc2ccc(Cl)c(S(=O)(=O)N3CCCC3)c2)cc1,35.5,20.6*,25.8,3.7,52.6*,-0.1
O=C(Nc1cc(F)ccc1F)C1CCCN1S(=O)(=O)c1cccc2nsnc12 (stereo not given),-12.1,-12.5,69.6*,-13.2,-17.1,2.8
Cc1ccc(/C=C2\CCC3=C2OC(N)=C(C#N)C3c2ccc(C)cc2)cc1 (stereo not given),48.0*,2.4,2.5,.,40.7*,.
COc1cc(C(=O)Nc2scc(-c3ccc(Br)cc3)c2C(=O)O)cc(OC)c1OC,-3.8,-12.3,54.2*,27.9,-8.7,6.8
COc1cccc(CC(=O)Nc2nc(-c3ccc(F)c(F)c3)cs2)c1,-20.5,17.2,8.2,52.1*,-9.9,3.9
CC1(C)CCCC2(C)C1CCC1(C)OC(=O)CCC12 (stereo not given),.,.,.,-16.1,.,3.8
O=C1OC(c2ccc3c(c2)OCO3)N(C(=O)c2ccc(Cl)c(Cl)c2)c2ccccc21 (stereo not given),-1.0,2.3,76.2*,18.6,2.2,6.8
COc1ccc(Cl)cc1NC(=O)CSc1nc2[nH]ncc2c(=O)[nH]1,.,.,.,-7.5,.,4.2
Cc1[nH]nc2c1C(c1cccc(C(F)(F)F)c1)N(Cc1ccccc1)C2=O (stereo not given),.,.,.,-32.6,.,2.5
CC(C)(C)n1nc(C2CC2)c(Br)c1NC(=O)c1ccc(Cl)cc1,.,.,.,-10.1,.,-0.8
CCOc1ccc(C(=O)Nc2ccc(N3CCN(C)CC3)cc2)cc1,-7.2,-7.0,0.9,-4.8,-3.1,13.1
